Data as given in ChEMBL document CHEMBL1123268 (J Med Chem, 1986).

Key:
[1] = test system: P388; assay: Compound was tested for its antineoplastic activity against P388 leukemia in CD2F1 male mice and the average percentage weight change on day 5 was measured.; type: functional
Outline: (§1)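 Toxicity readout in the P388 model: CD2F1 male mice given 10^6 cells ip on day 0, then daily ip dosing for 9 days from day 1. Average percentage body-weight change on day 5 was taken as the measure of drug toxicity.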

[2] = test system: P388; assay: Antineoplastic activity against P388 leukemia in CD2F1 male mice and the percent increase in life span was measured on day 30.; type: functional
Outline: (§2)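 P388 leukemia: CD2F1 male mice (18-20 g, six per group) received 10^6 cells ip on day 0. Drug injected ip daily on days 1-9. Survival followed 30 days, with some groups to 60 days. Activity read as treated/control mean survival time (T/C), with %ILS calculated as [(T - C)/C] × 100. NCI protocol.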

[3] = test system: L1210; settings: Mus musculus, at 100 mg/kg/day
[4] = test system: L1210; settings: Mus musculus
[5] = test system: L1210; settings: Mus musculus; remark: listed apart in the source
[6] = test system: P388; assay: Antineoplastic activities against P388 leukemia in CD2F1 male mice.; type: functional; outline: as §2
[7] = test system: P388; assay: Number of cures from P388 leukemia in CD2F1 male mice as tumor-free survivors after day 60.; type: functional; settings: for Cures (survivors/total): Mus musculus
Outline: (§3)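 Cures in P388-bearing CD2F1 male mice: 10^6 tumor cells ip on day 0, then ip treatment daily on days 1-9 in groups of six. Animals were observed up to 60 days, and tumor-free survivors were counted as cures.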

[8] = test system: L1210; settings: Mus musculus, at 100 mg/kg/day; remark: listed apart in the source
[9] = Therapeutic ratio as optimum dose/dose ILS40; settings: read-out: Therapeutic ratio
Outline: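 Therapeutic ratio derived from the P388/L1210 survival data (CD2F1 male mice, ip daily dosing days 1-9). Optimum dose is the daily dose giving maximum increase in life span. ILS40 dose is the daily dose giving a 40% increase in life span over controls.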

[10] = test system: L1210; assay: Compound was tested for anticancer activities against L1210 leukemia in CD2F1 male mice at dose of 50 mg/kg per day; type: functional, Mus musculus
[11] = test system: P388; assay: Compound was tested for number of cures from P388 leukemia in CD2F1 male mice as tumor-free survivors after day 60; 3/6; type: functional, Mus musculus; outline: as §3
[12] = test system: L1210; assay: Compound was tested for anticancer activities against L1210 leukemia in CD2F1 male mice at dose of 50 mg/kg per day; 0/6; type: functional, Mus musculus
[13] = test system: L1210; assay: Anticancer activities against L1210 leukemia in CD2F1 male mice at dose of 50 mg/kg per day; type: functional; settings: Mus musculus
[14] = test system: L1210; assay: Compound was tested for anticancer activities against L1210 leukemia in CD2F1 male mice at dose of 50 mg/kg per day; 12.0/7; type: functional, Mus musculus
[15] = test system: P388; assay: Compound was tested for its antineoplastic activities against P388 leukemia in CD2F1 male mice.; type: functional, Mus musculus; outline: as §2
[16] = test system: P388; assay: Compound was tested for its antineoplastic activity against P388 leukemia in CD2F1 male mice and the percent increase in life span was measured on day 30.; type: functional, Mus musculus; outline: as §2
[17] = test system: L1210; settings: Mus musculus; remark: listed apart in the source
[18] = test system: P388; assay: Antineoplastic activity against P388 leukemia in CD2F1 male mice and the average percentage weight change on day 5 was measured.; type: functional; outline: as §1
[19] = test system: L1210; assay: Compound was tested for anticancer activity against L1210 leukemia in CD2F1 male mice at dose of 25 mg/kg per day; 8.6/7; type: functional, Mus musculus
[20] = test system: L1210; type: functional, Mus musculus
[21] = test system: L1210; assay: Compound was tested for anticancer activities against L1210 leukemia in CD2F1 male mice at dose of 25 mg/kg per day; 0/6; type: functional, Mus musculus
[22] = test system: L1210; type: functional, Mus musculus; remark: listed apart in the source
[23] = test system: L1210; assay: animal or person; type: functional; settings: Mus musculus
[24] = test system: P388; assay: Compound was tested for its antineoplastic activity against P388 leukemia in CD2F1 male mice.; type: functional, Mus musculus; outline: as §2
[25] = test system: L1210; type: functional, Mus musculus; settings: at 100 mg/kg/day
[26] = test system: L1210; assay: Compound was tested for anticancer activity against L1210 leukemia in CD2F1 male mice at dose of 25 mg/kg per day; type: functional, Mus musculus
[27] = test system: P388; assay: Compound was tested for number of cures from P388 leukemia in CD2F1 male mice as tumor-free survivors after day 60; 6/6; type: functional, Mus musculus; outline: as §3
[28] = test system: L1210; assay: Compound was tested for anticancer activity against L1210 leukemia in CD2F1 male mice at dose of 50 mg/kg per day; 12.6/7; type: functional, Mus musculus
[29] = test system: L1210; assay: Compound was tested for anticancer activities against L1210 leukemia in CD2F1 male mice at dose of 25 mg/kg per day; type: functional; settings: Mus musculus
[30] = test system: L1210; assay: Compound was tested for anticancer activity against L1210 leukemia in CD2F1 male mice at dose of 50 mg/kg per day; type: functional, Mus musculus
[31] = test system: L1210; assay: Compound was tested for anticancer activities against L1210 leukemia in CD2F1 male mice at dose of 6.5 mg/kg per day; 0/6; type: functional, Mus musculus
[32] = test system: L1210; assay: (§4) Compound was tested for anticancer activities against L1210 leukemia in CD2F1 male mice at dose of 6.5 mg/kg per day; type: functional; settings: Mus musculus
[33] = test system: L1210; assay: as §4; type: functional, Mus musculus

## CC1(C)CC(NC(=O)NP(=O)(N2CC2(C)C)N2CC2(C)C)CC(C)(C)N1[O] (stereo not given)
[1]; Mus musculus
  Weight change on day 5: 7.3%
[2]; Mus musculus
  ILS: 62%
[3]
  T/C: 164%
[4]
  Survivors at day 30: 0
[5]
  T/C survival days: 11.5
[6]; Mus musculus
  Optimal dose: 90
[7]
  Cures (survivors/total): 0
[8]
  ILS: 64%

## CC1(C)CC(NC(=O)NP(=O)(N2CC2)N2CC2)C(C)(C)N1[O] (stereo not given)
[9]
  selectivity ratio: 22.5
[2]
  ILS: 178%
[10]
  T/C: 172%
[11]
  Cures: 3 survivors/total
[6]
  Optimal dose: 90
[12]
  Survivors at day 30: 0
[13]
  ILS at 50 mg/kg/day: 72%
[14]
  T/C survival days: 12
[15]
  ILS40: 4 mg/kg/day
[16]
  ILS max: 387%

## CC1(C)CC(NC(=O)NP(=O)(N2CC2(C)C)N2CC2(C)C)C(C)(C)N1[O] (stereo not given)
[17]
  T/C survival days: 10.4
[2]; Mus musculus
  ILS: 56%
[3]
  T/C: 148%
[4]
  Survivors at day 30: 0
[6]; Mus musculus
  Optimal dose: 90
[7]
  Cures (survivors/total): 0
[18]; Mus musculus
  Weight change on day 5: 6.2%
[8]
  ILS: 48%

## O=c1[nH]cc(F)c(=O)[nH]1 [FLUOROURACIL]
[2]
  ILS: 79%
[6]
  Optimal dose: 200
[7]
  Cures: 0 survivors/total
[18]
  Weight change on day 5: -4%

## CC1(C)CC(OP(=S)(N2CC2)N2CC2)CC(C)(C)N1[O]
[9]
  selectivity ratio: 5.15
[2]
  ILS: 103%
[6]
  Optimal dose: 12

## O=P(N1CC1)(N1CC1)N1CC1 [TEPA]
[9]
  selectivity ratio: 2.2
[2]
  ILS: 135%
[6]
  Optimal dose: 6
[7]
  Cures: 0 survivors/total
[18]
  Weight change on day 5: -4%
[15]
  ILS40: 2.75 mg/kg/day

## CC1(C)CC(NC(=O)NP(=O)(N2CC2)N2CC2)CC(C)(C)N1[O]
[9]
  selectivity ratio: 26.5
[1]
  Weight change on day 5: -2.4%
[19]
  T/C survival days: 8.6
[20]
  Survivors at day 30: 0
[21]
  Survivors at day 30: 0
[2]
  ILS: 170%
[22]
  T/C survival days: 14
[23]
  ILS at 100 mg/kg/day: 115%
[24]
  ILS40: 3.4 mg/kg/day
  Optimal dose: 90
[25]
  T/C: 215%
[26]
  T/C: 123%
[27]
  Cures: 6 survivors/total
[28]
  T/C survival days: 12.6
[12]
  Survivors at day 30: 0
[13]
  ILS at 50 mg/kg/day: 81%
[29]
  ILS at 25 mg/kg/day: 23%
[30]
  T/C: 181%
[16]
  ILS max: 439%

## S=P(N1CC1)(N1CC1)N1CC1 [THIOTEPA]
[9]
  selectivity ratio: 2.75
[2]
  ILS: 141%
[31]
  Survivors at day 30: 0
[6]
  Optimal dose: 6
[7]
  Cures: 0 survivors/total
[18]
  Weight change on day 5: -2.1%
[32]
  ILS at 6.5 mg/kg/day: 55%
[15]
  ILS40: 2.18 mg/kg/day
[33]
  T/C: 155%

## CC1(C)CC(NP(=S)(N2CC2)N2CC2)CC(C)(C)N1[O]
[9]
  selectivity ratio: 2.73
[2]
  ILS: 96%
[6]
  Optimal dose: 25
